Only some compounds are listed: those with a hit (about 1.2% of all), similar ones and a draw of the others.
ASAP1 GAP inh = ASAP1 ArfGAP inhibition | ASAP1-stimulated ARF1 GTP hydrolysis, GDP FP detection | inhibition, % at 16.5 µM | actives 0.19% (n = 360,000) | AID 624377; in the data active = inhibition above about 25%;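 also: 0% = vehicle with enzyme and substrate and 100% = no enzyme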
Target sequence (Q9ULH1 325-724 limits assumed): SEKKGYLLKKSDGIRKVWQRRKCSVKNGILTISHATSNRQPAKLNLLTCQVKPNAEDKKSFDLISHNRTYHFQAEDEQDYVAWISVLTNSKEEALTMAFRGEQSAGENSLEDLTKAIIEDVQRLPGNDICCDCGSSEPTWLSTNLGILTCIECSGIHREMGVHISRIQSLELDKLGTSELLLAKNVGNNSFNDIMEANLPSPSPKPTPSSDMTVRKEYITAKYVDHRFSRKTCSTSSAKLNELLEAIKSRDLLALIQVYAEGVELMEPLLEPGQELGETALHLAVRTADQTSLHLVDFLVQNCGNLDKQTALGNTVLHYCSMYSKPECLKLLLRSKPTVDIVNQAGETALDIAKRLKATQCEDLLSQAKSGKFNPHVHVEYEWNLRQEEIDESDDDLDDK
ARFGAP1 inhibitor = rat ARFGAP1 inhibition | inhibition, % at 16.5 µM | AID 651572 | Q62848 | actives 0.26% (n = 360,000) | Arfgap1-stimulated ARF1 GTP hydrolysis, GDP FP detection;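 active = inhibition above a per-plate limit, mean inhibition of low control wells plus 3 SD, cut at about 25% in these data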;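 also: 0% = DMSO wells with enzyme and 100% = wells lacking Arfgap1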
Target sequence (Q62848 1-136 limits assumed): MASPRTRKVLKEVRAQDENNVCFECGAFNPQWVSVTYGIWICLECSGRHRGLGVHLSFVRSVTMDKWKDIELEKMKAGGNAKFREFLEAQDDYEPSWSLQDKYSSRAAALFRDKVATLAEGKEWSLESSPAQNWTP
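System: truncated rat Arfgap1 GAP domain / Benchmarks: high control wells lacking Arfgap1, low control full reaction with DMSO / Times: compound-enzyme preincubation 20 min, reaction 120 min, detection 60 min, 25 °C / Repeats: one replicate per compound / Also added: human ARF1(Δ1-17)-GTP substrate / Measured by: Tracer-displacement fluorescence polarization with EDTA stop, 620/688 nm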
PREPL inh = inhibitors of human prolyl oligopeptidase-like enzyme PREPL. Q4J6C6. AID 2751. recombinant PREPL, fluorescence polarization activity-based probe. inhibition, % at 5.96 µM. actives 0.68% (n = 320,000); in the data active = inhibition above about 43%;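 also: 0% = enzyme with DMSO and 100% = wells lacking enzyme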
IDE act = boosts human insulin-degrading enzyme activity in HEK cells; P14735; FAbeta-B cleavage, fluorescence polarization; 0% vehicle, 100% cell-free pure enzyme wells; activation, % at 5.96 µM; actives 0.073% (n = 340,000);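 active = activation above the mean of all tested compounds plus 3 SD, set per screening campaign, cut at about 17% in these data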
IDE cell inh = inhibitors of human insulin-degrading enzyme in cells | inhibition, % at 5.59 µM | AID 434962 | actives 0.41% (n = 320,000) | P14735 | HEK cells, FAbetaB cleavage, fluorescence polarization;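 active = percent inhibition above the average of all tested compounds plus 3 SD, set per screening campaign, cut at about 16% in these data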;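 also: IDE supplied by intact live HEK cells; FP after avidin binding of uncleaved biotin substrate so inhibition keeps polarization high; 0% = DMSO wells and 100% = 60 µM reference IDE inhibitor Ii1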
IDE cell inh cf = cellular human IDE inhibition, confirmation | shares compounds with IDE cell inh | HEK cells, FAbetaB cleavage, fluorescence polarization | inhibition, % at 5.59 µM | actives 51% (n = 1,200);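 active = mean inhibition across triplicate wells above the cutoff set by the earlier primary insulin-degrading enzyme screen, cut at about 16% in these data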;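 also: 0% = DMSO wells and 100% = 60 µM reference IDE inhibitor Ii1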
HEK cytotox = HEK cell cytotoxicity, counter-screen for IDE inhibitors; shares compounds with IDE cell inh; HEK293 cytotoxicity, ATP luminescence; inhibition, % at 5.59 µM; actives 28% (n = 1,200); AID 449730; in the data active = inhibition above about 22%;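 also: 0% = vehicle wells and 100% = reference cytotoxic drug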
The depositor's hits bear a star.

COc1cc(/C=C/c2nc3ccccc3c(=O)[nH]2)cc(Br)c1O was read as ASAP1 GAP inh 0.4, ARFGAP1 inhibitor -5.2, PREPL inh 6.6, IDE act -156.8, IDE cell inh 43.9*, IDE cell inh cf 143.4* and HEK cytotox 12.8.
Screening CCn1c(CC(=O)Nc2ccc(F)cc2)nnc1SCC(=O)NC1CCCC1 returned ASAP1 GAP inh -6.6, ARFGAP1 inhibitor -2.7, PREPL inh 5.7, IDE act 4.3 and IDE cell inh -3.6.
`O=C(CSc1nnc(-c2cccnc2)n1-c1ccccc1)N1CCN(c2ccc(F)cc2)CC1` gave ASAP1 GAP inh 5.6, ARFGAP1 inhibitor -5.6, PREPL inh 36.0, IDE act -34.3, IDE cell inh 21.0*, IDE cell inh cf 10.1 and HEK cytotox 20.6.
Screening Cc1nn(Cc2cccc(F)c2)c(C)c1NC(=O)c1ccc(COc2ccccc2Cl)cc1 returned ASAP1 GAP inh 6.7, ARFGAP1 inhibitor 11.2, PREPL inh 5.5, IDE act -35.3, IDE cell inh 25.2*, IDE cell inh cf 13.3 and HEK cytotox 55.4*.
For CCOC(=O)C1=CC[C@@H](c2cccc(C)c2)N(S(=O)(=O)c2ccc(C)cc2)[C@H]1C(=O)OCC the results were ASAP1 GAP inh 5.8, ARFGAP1 inhibitor -3.2, PREPL inh 12.8, IDE act -3.7, IDE cell inh 16.3*, IDE cell inh cf 13.0 and HEK cytotox 12.2.
Clc1ccc2[nH]c3c(NCC4CCCO4)ncnc3c2c1 (configuration not stated) was read as ASAP1 GAP inh -3.2, ARFGAP1 inhibitor -4.0, PREPL inh 30.7, IDE cell inh 38.2*, IDE cell inh cf 16.8* and HEK cytotox 34.3*.
`CCn1nc(NC(=O)c2ccncc2)c2cc3cc(C)ccc3nc21` gave ASAP1 GAP inh 15.5, ARFGAP1 inhibitor 7.0, PREPL inh 5.9, IDE act 0.8 and IDE cell inh 2.4.
`COc1c(OC(C)=O)c(=O)n2c3ccccc3c3ccnc1c32` gave ASAP1 GAP inh 2.9, ARFGAP1 inhibitor 6.0, PREPL inh 2.3, IDE act -18.6 and IDE cell inh 3.8.
For N#Cc1ccc(C(=O)Nc2ccc3ccccc3c2)cc1 the results were ASAP1 GAP inh 4.8, ARFGAP1 inhibitor 2.1, PREPL inh -2.3, IDE act -3.7 and IDE cell inh 10.0.
O=C(NNC(=O)C1CCN(C(=O)Nc2ccccc2)CC1)c1ccc(F)cc1 was read as ASAP1 GAP inh 2.0, ARFGAP1 inhibitor 10.7, PREPL inh 7.7, IDE act 0.9 and IDE cell inh 5.3.
Screening CC(=NNc1cc(C)c2ccccc2n1)c1ccccn1 returned ASAP1 GAP inh 3.9 and ARFGAP1 inhibitor 9.0.
`COc1ccc(/C=C/C(=O)C2C(=O)C=C(C)OC2=O)cc1O` (configuration not stated) gave ASAP1 GAP inh -13.0, ARFGAP1 inhibitor 1.0, PREPL inh 2.8, IDE act -11.9, IDE cell inh 28.1*, IDE cell inh cf 8.7 and HEK cytotox 19.8.
`COC(=O)[C@]12C[C@H](CC(=O)NCC3CCCCC3)C(=O)N(CCc3ccc(OC)c(OC)c3)C1=C[C@H](C(C)(C)C)O[C@@H]2C` gave ASAP1 GAP inh 7.1 and ARFGAP1 inhibitor 10.9.
N#C/C(=C\c1ccc(Sc2ccccc2)o1)c1nc2ccccc2[nH]1 was read as ASAP1 GAP inh -2.7, ARFGAP1 inhibitor 9.6, PREPL inh 16.2, IDE act -21.8, IDE cell inh 20.9*, IDE cell inh cf 13.6 and HEK cytotox 20.5.
`CC(=O)Nc1nnc(SCc2cc(=O)c(OC(=O)c3ccccc3)co2)s1` gave ASAP1 GAP inh -8.9, ARFGAP1 inhibitor 15.3, PREPL inh 7.3, IDE act 1.9 and IDE cell inh 0.4.
CCCCSc1ncnc2[nH]ncc12 was read as ASAP1 GAP inh -8.6, ARFGAP1 inhibitor 13.9, PREPL inh 2.1, IDE act -2.2 and IDE cell inh -1.8.
For CN1CCN(C2=C(Cl)C(=O)C(c3cnc(N4CCCCC4)s3)=C(Cl)C2=O)CC1 the results were PREPL inh 49.7*, IDE act 2.7, IDE cell inh 22.6*, IDE cell inh cf -3.2 and HEK cytotox 119.4*.
`CCOC(=O)C1=C(c2ccccc2)N=c2s/c(=C\c3ccc(O)cc3)c(=O)n2C1c1cccs1` (configuration not stated) gave ASAP1 GAP inh 13.9, ARFGAP1 inhibitor 4.6, PREPL inh -44.9, IDE act -31.4, IDE cell inh 23.1*, IDE cell inh cf 114.9* and HEK cytotox 41.4*.
Screening COc1ccc(CCNC(=O)c2ccc(Br)o2)cc1Br returned ASAP1 GAP inh 0.0 and ARFGAP1 inhibitor 1.5.
`COCCNC(=S)N1CCN(c2nc(-c3ccc(Cl)cc3)cs2)CC1` gave ASAP1 GAP inh 9.7, ARFGAP1 inhibitor 8.1, PREPL inh 12.8, IDE act -17.5, IDE cell inh 17.1*, IDE cell inh cf 11.4 and HEK cytotox 15.3.
C=CCC1=C/C(=C\c2c(N)n3nc(CC(=O)N4CCCC4)sc3nc2=O)C=C(OC)C1=O was read as ASAP1 GAP inh 5.8, ARFGAP1 inhibitor -8.7, PREPL inh 16.0, IDE act -115.6, IDE cell inh 26.0*, IDE cell inh cf 25.9* and HEK cytotox 7.3.
`CSc1ccccc1CNC(=O)C1(C)CCCN1CC(C)C` (configuration not stated) gave ASAP1 GAP inh 4.0 and ARFGAP1 inhibitor -0.1.
`Cc1cccc(N2CCN(C(=O)c3cccc(N4CCCC4=O)c3)CC2)c1C` gave ASAP1 GAP inh -10.6, ARFGAP1 inhibitor -5.6, PREPL inh 18.5, IDE act -17.7, IDE cell inh 18.6*, IDE cell inh cf 12.3 and HEK cytotox 11.7.
CCCNC(=O)c1onc(CSc2ccc(F)cc2)c1C(=O)NCC1CC1 was read as ASAP1 GAP inh 21.0, ARFGAP1 inhibitor 4.8, PREPL inh -8.3, IDE act 6.9 and IDE cell inh 1.5.
Screening CN(C)c1ccc(/C=C2\SC(=O)N(CCc3nnc(N)s3)C2=O)cc1 returned ASAP1 GAP inh -10.1, ARFGAP1 inhibitor -17.0, PREPL inh 10.5, IDE act -18.8, IDE cell inh 30.2*, IDE cell inh cf 22.3* and HEK cytotox 14.3.
